From ChEMBL document CHEMBL3616472, “Design, synthesis and structure-activity relationship studies of novel phenoxyacetamide-based free fatty acid receptor 1 agonists for the treatment of type 2 diabetes” (Bioorg Med Chem, 2015) come the findings set out here.

Data set [1] deals with T1, Free fatty acid receptor 1 (Homo sapiens, UniProt O14842). Put plainly: Agonist activity at human FFA1 expressed in CHO cells assessed as induction of receptor activation by measuring Ca2+influx at 300 nM incubated for by FLIPR method. Format: functional, cell-based. The procedure, abridged:
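CHO cells stably expressing human FFA1, seeded 15 K cells/well and grown 16 h at 37 °C. Response normalised as (A−B)/(C−B)×100 between vehicle (B) and 10 µM γ-linolenic acid (C).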

The target in data set [2] is T1, Free fatty acid receptor 1. Put plainly: Agonist activity at human FFA1 expressed in CHO cells assessed as induction of receptor activation by measuring Ca2+influx at 100 nM incubated for by FLIPR method. Format: functional, cell-based. In a few lines: (§1)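 CHO cells stably expressing human FFA1 (NM_005303), seeded 15 K cells/well, grown 16 h at 37 °C in 5% CO2. Compounds added and Ca2+ flux read on FLIPR Tetra. Activity expressed as (A−B)/(C−B)×100, with C from 10 µM γ-linolenic acid and B from vehicle. Single-concentration data are means of three independent experiments; EC50 values are means of three determinations.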

Data set [3] is described as follows: Lipophilicity, logD of the compound at pH 7.4 by shake flask method. It counts as physicochemical. Conditions: buffer. The procedure, abridged: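 Shake-flask method with 1-octanol and buffer at pH 7.4, shaken at 700 rpm for 24 h, then left 1 h to separate. Octanol phase diluted ×10; both phases analysed by HPLC at 254 nm in duplicate. logD taken as the octanol/buffer peak-area ratio, corrected using two calibration points per compound per solvent. Three independent experiments.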

For data set [4], the target named is T1, Free fatty acid receptor 1. Put plainly: Agonist activity at human FFA1 expressed in CHO cells assessed as induction of receptor activation by measuring Ca2+influx incubated for by FLIPR method. Format: functional, cell-based. In a few lines:
as §1

The subject of data set [5] is Mus musculus. Put plainly: Hypoglycemic activity in normal ICR mouse assessed as reduction in blood glucose level at 20 mg/kg, po by OGTT method. It counts as functional, organism-based. In a few lines: (§2)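 Male ICR mice, 10 weeks old, fasted 12 h and randomised into groups (n = 6). Single oral dose in 0.5% carboxymethyl cellulose (10 mL/kg) at 20, 50 or 80 mg/kg. Oral glucose load (3 g/kg, 30% solution) given 30 min later. Tail blood sampled at −30, 0, 15, 30, 45, 60 and 120 min; mean ± SEM, two-tailed Student's t-test against vehicle.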

In data set [6] the test system is Mus musculus. Put plainly: Hypoglycemic activity in normal ICR mouse assessed as reduction in blood glucose level at 20 to 80 mg/kg, po by OGTT method. Format: functional, organism-based. In a few lines:
as §2

The test system of data set [7] is Mus musculus. Put plainly: Hypoglycemic activity in STZ-induced type-2 diabetic C57BL/6 mouse assessed as reduction in blood glucose level at 50 mg/kg, po by OGTT method. Format: functional, organism-based. The procedure, abridged:
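Male C57BL/6 mice fed 45%-fat diet for 4 weeks, given STZ ip at 80 mg/kg, then fed high-fat diet for 4 more weeks. Mice with fasting glucose ≥11.1 mmol/L were used. After a 12 h fast (n = 6/group, with a normal-mouse control group), 50 mg/kg was given orally in 0.5% CMC, then 2 g/kg glucose orally 30 min later. Glucose read by test strip from −30 to 120 min; Student's t-test.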

Activity calls are given as the source filed them. The rule behind the calls is not given here.

T1 sequence (O14842 whole entry): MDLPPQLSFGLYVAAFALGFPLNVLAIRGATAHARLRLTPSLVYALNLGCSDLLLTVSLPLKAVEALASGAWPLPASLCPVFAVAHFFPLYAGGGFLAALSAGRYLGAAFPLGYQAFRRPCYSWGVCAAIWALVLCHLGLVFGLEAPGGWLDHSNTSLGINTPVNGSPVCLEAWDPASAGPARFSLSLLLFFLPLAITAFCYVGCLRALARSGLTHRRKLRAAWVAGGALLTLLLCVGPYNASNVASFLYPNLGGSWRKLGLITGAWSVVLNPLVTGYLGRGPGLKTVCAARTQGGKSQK

`O=C(O)COc1ccc(NC(=O)C(=O)Nc2ccccc2)cc1F`: the results for the Activity in data set [1] and in data set [2] were 26.5% and 9.78%, respectively. For the compound `Cc1cc(C)cc(OC(C)C(=O)Nc2ccc(OCC(=O)O)c(F)c2)c1` (stereo unspecified), in data set [2], the Activity was 25.7%. Regarding `COc1ccccc1NC(=O)C(=O)Nc1ccc(OCC(=O)O)c(F)c1`, the Activity was found to be 19.9% in data set [1] and 6.78% in data set [2]. Take `O=C(O)COc1ccc(NC(=O)COc2ccccc2)cc1F`: the Activity was 58.7% in data set [1] and 29.8% in data set [2]. In addition, the log distribution coefficient (logD) in data set [3] was -1.25.

In the case of `Cc1ccc(C(C)C)cc1OC(C)C(=O)Nc1ccc(OCC(=O)O)c(F)c1` (stereo unspecified), the Activity in data set [2] was determined as 19.4%.

For the compound `O=C(O)COc1ccc(NC(=O)Cc2ccccc2)cc1F`, the Activity in data set [1] amounted to 39.6%; in data set [2], 19.9%.

On to `O=C(O)COc1ccc(NC(=O)C2(C(=O)Nc3ccccc3)CC2)cc1F`, for which the values for the Activity in data set [1] and in data set [2] were 34.2% and 13.6%, respectively. With `O=C(O)COc1ccc(NC(=O)C(=O)Nc2ccccc2Cl)cc1F`, the Activity worked out at 27.9% in data set [1] and 10.2% in data set [2]. With `Cc1cccc(NC(=O)C(=O)Nc2ccc(OCC(=O)O)c(F)c2)c1`, the Activity in data set [1] worked out at 36.3%; in data set [2], 17.6%. Turning to `Cc1cc(OCCCS(C)(=O)=O)cc(C)c1-c1cccc(COc2ccc(OCC(=O)O)c(F)c2)c1`, the Activity in data set [1] was found to be 67.3%; in data set [2] it was 54.9%. The logD in data set [3] came out at 2.31.

As to `COc1ccc(OCC(=O)Nc2ccc(OCC(=O)O)c(F)c2)cc1`, in data set [2], the Activity stood at 5.73%. In the case of `O=C(O)COc1ccc(NC(=O)C(=O)Nc2cccc(Cl)c2)cc1F`, the Activity in data set [1] was 33.7%; in data set [2], 13.3%. Consider `CC(C)c1ccc(OCC(=O)Nc2ccc(OCC(=O)O)c(F)c2)cc1`, for which the Activity in data set [2] worked out at 11.8%. In the case of `Cc1ccc(C(C)C)cc1OCC(=O)Nc1ccc(OCC(=O)O)c(F)c1`, the Activity in data set [2] came to 14.6%. Also, in data set [3], the logD turned out to be 0.47. For the compound `O=C(O)COc1ccc(NC(=O)c2ccccc2)cc1F`, the Activity in data set [1] worked out at 12.8%; in data set [2], 3.56%.

As for `CCOc1ccc(OC(C)C(=O)Nc2ccc(OCC(=O)O)c(F)c2)cc1` (stereo unspecified), the Activity in data set [2] came to 3.56%. In the case of `COc1cccc(OCC(=O)Nc2ccc(OCC(=O)O)c(F)c2)c1`, the Activity in data set [2] is 31.7%. Further, the half-maximal effective concentration (EC50) in data set [4] came out at 148 nM.

With `CC(C)(C)c1ccc(OCC(=O)Nc2ccc(OCC(=O)O)c(F)c2)cc1`, in data set [2], the Activity turned out to be 7.65%. `Cc1cc(OCCCS(C)(=O)=O)cc(C)c1-c1cccc(COc2ccc3c(c2)OC[C@H]3CC(=O)O)c1` had a logD in data set [3] of 2.43. Further, the inhibition result in the data set on Mus musculus [5] was “Active”. On to `O=C(O)COc1ccc(NC(=O)COc2ccc(OC(F)(F)F)cc2)cc1F`, for which the Activity in data set [2] is 6.45%. Still for that read-out and setting: the same measure for `Cc1ccccc1OCC(=O)Nc1ccc(OCC(=O)O)c(F)c1`: 20.8%.

With `CC(Oc1ccccc1F)C(=O)Nc1ccc(OCC(=O)O)c(F)c1` (stereo unspecified), the Activity in data set [2] worked out at 35.1%. Besides, the EC50 in data set [4] is 136 nM. This compound returned a logD in data set [3] of 0.07.

With `Cc1ccc(NC(=O)C(=O)Nc2ccc(OCC(=O)O)c(F)c2)cc1`, the Activity came out at 29.9% in data set [1] and 11.3% in data set [2]. Consider `CCc1ccc(OCC(=O)Nc2ccc(OCC(=O)O)c(F)c2)cc1`, for which the Activity in data set [2] worked out at 14.6%. `Cc1ccc(OC(C)C(=O)Nc2ccc(OCC(=O)O)c(F)c2)cc1C` (stereo unspecified): in data set [2], the Activity worked out at 36.8%. For the same compound, the concentration giving a half-maximal response (EC50) in data set [4] is 133 nM. In data set [3], this compound yielded a logD of 0.33.

Turning to `CC(C)(Oc1ccccc1)C(=O)Nc1ccc(OCC(=O)O)c(F)c1`, in data set [2], the Activity was 3.56%.

For `Cc1ccc(C)c(OC(C)C(=O)Nc2ccc(OCC(=O)O)c(F)c2)c1` (stereo unspecified), in data set [2], the Activity worked out at 18.6%. Regarding `CC(Oc1ccccc1)C(=O)Nc1ccc(OCC(=O)O)c(F)c1` (stereo unspecified), in data set [2], the Activity amounted to 35.7%. The concentration giving a half-maximal response (EC50) in data set [4] turned out to be 135 nM. For the same compound, in data set [3], the pH-dependent lipophilicity (logD) was -0.18.

Consider `Cc1cccc(OCC(=O)Nc2ccc(OCC(=O)O)c(F)c2)c1`, for which the Activity in data set [2] was determined as 45.4%. Further, the concentration for a half-maximal effect (EC50) in data set [4] is 108 nM. Further, the logD in data set [3] is -0.99. Further, the inhibition entry in the data set on Mus musculus [6] was “Dose-dependent effect”. In addition, the inhibition entry in the data set on Mus musculus [7] is “Active”. Consider `CC(Oc1cccc(C(F)(F)F)c1)C(=O)Nc1ccc(OCC(=O)O)c(F)c1` (stereo unspecified), for which the Activity in data set [2] amounted to 12.7%.

For `O=C(O)COc1ccc(NC(=O)COc2cccc(C(F)(F)F)c2)cc1F`, in data set [2], the Activity amounted to 11.3%. Turning to `CC(C)c1cccc(OCC(=O)Nc2ccc(OCC(=O)O)c(F)c2)c1`, the Activity in data set [2] came out at 43.3%. Further, the EC50 in data set [4] stood at 116 nM. This compound also showed a pH-dependent lipophilicity (logD) in data set [3] of 0.15. For the compound `O=C(O)COc1ccc(NC(=O)Nc2ccccc2)cc1F`, the Activity was determined as 23.7% in data set [1] and 8.47% in data set [2]. `CC(Oc1cccc(C(C)(C)C)c1)C(=O)Nc1ccc(OCC(=O)O)c(F)c1` (stereo unspecified): the Activity in data set [2] is 32.8%. In addition, the EC50 in data set [4] was 140 nM. This compound displayed a log distribution coefficient (logD) in data set [3] of 0.63. Consider `Cc1ccc(OCC(=O)Nc2ccc(OCC(=O)O)c(F)c2)cc1`, for which the Activity in data set [2] is 31.2%. The EC50 in data set [4] came to 148 nM.

Turning to `CCOc1ccccc1OC(C)C(=O)Nc1ccc(OCC(=O)O)c(F)c1` (stereo unspecified), the Activity in data set [2] amounted to 8.79%.

As for `CC(C)(C)c1cccc(OCC(=O)Nc2ccc(OCC(=O)O)c(F)c2)c1`, in data set [2], the Activity came to 40.2%. Also, in data set [4], the half-maximal effective concentration (EC50) turned out to be 122 nM. In data set [3], the pH-dependent lipophilicity (logD) turned out to be 0.35.
